B1: Bcl-w ΔC10 (C29S, A128E), His6-tagged recombinant (domain or fragment, UniProt Q92843 1-183, looked up)
chain: MATPASAPDTRALVADFVGYKLRQKGYVSGAGPGEGPAADPLHQAMRAAGDEFETRFRRTFSDLAAQLHVTPGSAQQRFTQVSDELFQGGPNWGRLVAFFVFGAALCAESVNKEMEPLVGQVQEWMVEYLETQLADWIHSSGGWAEFTALYGDGALEEARRLREGNWASVRTVLTGAVALGAL

Columns and labels:
[1] = tested on: endogenous Bcl-w in HeLa cells; experiment: Drug-induced membrane association of endogenous Bcl-w, HeLa cells; format: cell-based; settings: 24 h, 1.0 μg/ml etoposide (VP16) or 10 nM staurosporine
Summary of the method: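 HeLa cells were harvested 24 h after 50 Jm−2 UV, 1.0 μg/ml etoposide or 10 nM staurosporine. Lysis was in HMKEE buffer (Hepes pH 7.2) with 250 mM sucrose and 0.025% digitonin, 10 min on ice. Pellet (13,000 rpm, 2 min, 4°C) was solubilised in RIPA. Soluble and pellet fractions were immunoblotted for endogenous Bcl-w.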

Bcl-w in FDC-P1 cells = experiment: Damage-induced membrane association of Bcl-w, FDC-P1 cells; format: cell-based
Summary of the method: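 FDC-P1 or FD/FLAG–Bcl-w cells were given 100 nM staurosporine, 10 Gy γ irradiation or IL-3 withdrawal, in some runs with 50 μM zVAD.fmk. Cells were lysed in HMKEE/250 mM sucrose/0.025% digitonin for 10 min on ice. Pellet (13,000 rpm, 2 min, 4°C) and soluble fractions were separated. Pellet was RIPA-solubilised, with or without alkali treatment, and immunoblotted for Bcl-w.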

FDC-P1 cells = experiment: Inhibition of apoptosis / cell survival; format: cell-based; settings: zVAD.fmk with death signals
[2] = molecular target: T1, L94ABH3, 26-mer Bim BH3 peptide with L94A (mouse, L94A (stands in the printed letters)); experiment: SPR
T1 peptide: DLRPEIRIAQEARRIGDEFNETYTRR

[3] = molecular target: B1; experiment: SPR
Bcl-w ΔC10 = molecular target: T2, Bcl-w ΔC10 (Homo sapiens, UniProt Q92843, A128E/C29S); experiment: Optical biosensor; format: binding
T2 sequence (Q92843 1-183 C29S/A128E limits assumed): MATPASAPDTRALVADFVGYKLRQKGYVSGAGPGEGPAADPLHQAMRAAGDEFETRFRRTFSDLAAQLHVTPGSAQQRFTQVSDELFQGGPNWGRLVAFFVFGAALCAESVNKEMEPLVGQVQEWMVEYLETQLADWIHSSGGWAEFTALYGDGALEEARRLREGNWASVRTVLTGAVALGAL

BimEL = experiment: Coimmunoprecipitation of Bcl-w constructs with BimEL; format: binding; settings: 35S-labeled lysates, 293T cells

## COc1cc([C@@H]2c3cc4c(cc3[C@@H](O[C@@H]3O[C@@H]5CO[C@@H](C)O[C@H]5[C@H](O)[C@H]3O)[C@H]3COC(=O)[C@H]23)OCO4)cc(OC)c1O [etoposide]
[1]
  membrane association of endogenous Bcl-w: Damage signals trigger membrane association of endogenous Bcl-w in HeLa cells

## CN[C@@H]1C[C@H]2O[C@@](C)([C@@H]1OC)n1c3ccccc3c3c4c(c5c6ccccc6n2c5c31)C(=O)NC4 [staurosporine]
Bcl-w in FDC-P1 cells; FDC-P1 cells, 100 nM staurosporine
  membrane association of endogenous Bcl-w, alkali-resistant: damage signals induce membrane association resistant to alkali treatment
[1]
  membrane association of endogenous Bcl-w: Damage signals trigger membrane association of endogenous Bcl-w in HeLa cells

## zVAD.fmk
Bcl-w in FDC-P1 cells; 50 μM zVAD.fmk plus death signals, FD/FLAG–Bcl-w cells
  recruitment of Bcl-w to the membrane fraction with caspase inhibitor: Bcl-w was still recruited into the membrane fraction in response to death signals
FDC-P1 cells
  delay of cell death: delayed cell death

## B1
[2]
  fold reduction of binding against wtBH3: > 50 fold

B2: BimLΔC27 (recombinant BimL lacking its COOH-terminal hydrophobic 27 amino acids) (domain or fragment, mouse, UniProt O54918-2 1-113, looked up)
chain: MAKQPSDVSSECDREGGQLQPAERPPQLRPGAPTSLQTEPQDRSPAPMSCDKSTQTPSPPCQAFNHYLSAMASIRQSQEEPEDLRPEIRIAQELRRIGDEFNETYTRRVFAND
[3]
  binding result: binds

B3: BimLΔC27: Purified recombinant BimL lacking its COOH-terminal hydrophobic 27 amino acids (protein)
chain: MAKQPSDVSSECDREGGQLQPAERPPQLRPGAPTSLQTEPQDRSPAPMSCDKSTQTPSPPCQAFNHYLSAMASIRQSQEEPEDLRPEIRIAQELRRIGDEFNETYTRRVFAND
modifications: left off: GST, end not stated, state not stated
Bcl-w ΔC10
  binding to Bcl-w: binds purified Bcl-w with high (nM) affinity

B4: Wild-type Bcl-w: prosurvival Bcl-2 family protein, expressed FLAG-tagged (protein)
chain: MATPASAPDTRALVADFVGYKLRQKGYVCGAGPGEGPAADPLHQAMRAAGDEFETRFRRTFSDLAAQLHVTPGSAQQRFTQVSDELFQGGPNWGRLVAFFVFGAALCAESVNKEMEPLVGQVQEWMVAYLETQLADWIHSSGGWAEFTALYGDGALEEARRLREGNWASVRTVLTGAVALGALVTVGAFFASK
modifications: left off: FLAG, N-terminal, kept
BimEL
  binding to BimEL: interacts avidly with Bim

## DLRPEIRIAQELRRIGDEFNETYTRR [wtBH3, 26-mer peptide spanning the BH3 domain of Bim]
[3]
  binding result: binds
